Measured values from ChEMBL document CHEMBL1138747, “Synthesis and structure--activity relationship in a class of indolebutylpiperazines as dual 5-HT(1A) receptor agonists and serotonin reuptake inhibitors” (J Med Chem, 2004).
Where “and” joins values, the source holds several entries; their conditions need not be identical. Equal values may be shown once.

Experiments:
[1] = target: 5-hydroxytryptamine receptor 6 (Rattus norvegicus, UniProt P31388); experiment: Inhibition of rat hydroxytryptamine 6 receptor
Sequence of 5-hydroxytryptamine receptor 6 (P31388 whole entry): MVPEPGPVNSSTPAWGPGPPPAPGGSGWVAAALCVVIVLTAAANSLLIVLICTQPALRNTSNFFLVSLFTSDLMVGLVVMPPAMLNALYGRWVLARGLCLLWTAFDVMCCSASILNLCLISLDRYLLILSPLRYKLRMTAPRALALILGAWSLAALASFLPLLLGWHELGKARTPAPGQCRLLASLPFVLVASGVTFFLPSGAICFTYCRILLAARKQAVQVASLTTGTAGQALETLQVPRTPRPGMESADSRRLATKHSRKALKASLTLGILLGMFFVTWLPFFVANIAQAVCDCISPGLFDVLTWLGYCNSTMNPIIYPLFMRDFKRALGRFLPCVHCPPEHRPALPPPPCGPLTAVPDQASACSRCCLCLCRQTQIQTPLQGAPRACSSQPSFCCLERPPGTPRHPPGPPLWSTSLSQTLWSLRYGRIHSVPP

D(2) dopamine receptor = D(2) dopamine receptor (Rattus norvegicus, UniProt P61169); experiment: Displacement of [3H]spiperone from dopamine D2 receptor of rat striatal membranes; assay type: cell membranes, Membrane
Sequence of D(2) dopamine receptor (P61169 whole entry): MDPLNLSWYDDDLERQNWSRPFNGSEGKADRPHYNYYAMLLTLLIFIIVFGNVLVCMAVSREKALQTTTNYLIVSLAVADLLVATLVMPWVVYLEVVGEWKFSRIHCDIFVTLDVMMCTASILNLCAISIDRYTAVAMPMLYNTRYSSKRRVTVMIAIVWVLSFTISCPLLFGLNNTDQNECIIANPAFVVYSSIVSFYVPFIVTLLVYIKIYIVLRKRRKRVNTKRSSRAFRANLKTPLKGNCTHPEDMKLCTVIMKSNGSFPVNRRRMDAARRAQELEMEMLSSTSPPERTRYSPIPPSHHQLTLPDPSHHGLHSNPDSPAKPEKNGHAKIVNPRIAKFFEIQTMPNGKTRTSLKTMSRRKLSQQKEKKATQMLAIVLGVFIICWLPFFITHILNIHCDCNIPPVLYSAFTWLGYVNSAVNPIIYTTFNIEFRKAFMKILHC
In short: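 IC50 from 5–10 compound concentrations, each in triplicate, taken as the concentration (nM) giving 50% inhibition of specific radioligand binding.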

[2] = target: 5-hydroxytryptamine receptor 4 (Rattus norvegicus, UniProt Q62758); experiment: Inhibition of rat hydroxytryptamine 4 receptor
Sequence of 5-hydroxytryptamine receptor 4 (Q62758 whole entry): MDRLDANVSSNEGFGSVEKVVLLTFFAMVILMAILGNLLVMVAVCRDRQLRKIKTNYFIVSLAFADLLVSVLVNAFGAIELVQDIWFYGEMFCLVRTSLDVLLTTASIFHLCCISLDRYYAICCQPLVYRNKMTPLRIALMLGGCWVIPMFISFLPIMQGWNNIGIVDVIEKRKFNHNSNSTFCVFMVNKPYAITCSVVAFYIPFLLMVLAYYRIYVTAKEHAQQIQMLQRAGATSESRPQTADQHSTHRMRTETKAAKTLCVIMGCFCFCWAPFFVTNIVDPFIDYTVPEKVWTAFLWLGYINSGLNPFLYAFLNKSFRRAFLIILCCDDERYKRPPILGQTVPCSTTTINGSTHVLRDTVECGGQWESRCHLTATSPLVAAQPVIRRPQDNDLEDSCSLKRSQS

[3] = Inhibition of kappa opioid receptor
[4] = Inhibition of histamine H1 receptor
[5] = target: T1, Adrenergic receptor alpha-1 (Homo sapiens, UniProt P35348+P25100+P35368); experiment: Inhibition of alpha-1-adrenergic receptor; assay type: protein assay
T1 sequence (P35348 whole entry): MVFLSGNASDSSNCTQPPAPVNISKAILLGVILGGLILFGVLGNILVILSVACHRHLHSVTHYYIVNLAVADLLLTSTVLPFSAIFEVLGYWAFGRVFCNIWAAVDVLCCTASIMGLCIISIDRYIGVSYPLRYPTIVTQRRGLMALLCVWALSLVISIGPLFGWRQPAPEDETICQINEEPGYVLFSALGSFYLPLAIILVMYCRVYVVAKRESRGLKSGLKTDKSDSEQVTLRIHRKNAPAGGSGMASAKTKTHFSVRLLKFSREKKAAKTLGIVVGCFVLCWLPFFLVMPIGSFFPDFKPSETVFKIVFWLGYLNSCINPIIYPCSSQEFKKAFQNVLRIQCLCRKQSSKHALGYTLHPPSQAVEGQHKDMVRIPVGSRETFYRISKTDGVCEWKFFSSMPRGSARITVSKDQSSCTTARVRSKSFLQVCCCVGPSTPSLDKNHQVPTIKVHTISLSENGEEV
T1 sequence (P25100 whole entry): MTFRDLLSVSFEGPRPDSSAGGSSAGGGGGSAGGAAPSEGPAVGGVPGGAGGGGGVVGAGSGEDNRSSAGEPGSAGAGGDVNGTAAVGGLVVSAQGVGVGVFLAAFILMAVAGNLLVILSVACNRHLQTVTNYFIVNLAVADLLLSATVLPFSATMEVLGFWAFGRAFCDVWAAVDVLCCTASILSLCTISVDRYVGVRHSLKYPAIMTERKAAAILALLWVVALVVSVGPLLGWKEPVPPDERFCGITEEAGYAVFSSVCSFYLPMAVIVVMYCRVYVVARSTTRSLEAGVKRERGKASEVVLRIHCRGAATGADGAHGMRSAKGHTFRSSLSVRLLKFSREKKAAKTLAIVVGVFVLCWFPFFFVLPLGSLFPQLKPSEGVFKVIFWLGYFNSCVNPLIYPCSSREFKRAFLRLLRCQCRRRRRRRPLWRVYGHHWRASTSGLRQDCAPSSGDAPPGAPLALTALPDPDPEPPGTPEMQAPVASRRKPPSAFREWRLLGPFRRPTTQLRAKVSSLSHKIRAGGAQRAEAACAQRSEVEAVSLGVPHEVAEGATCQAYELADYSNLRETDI
T1 sequence (P35368 whole entry): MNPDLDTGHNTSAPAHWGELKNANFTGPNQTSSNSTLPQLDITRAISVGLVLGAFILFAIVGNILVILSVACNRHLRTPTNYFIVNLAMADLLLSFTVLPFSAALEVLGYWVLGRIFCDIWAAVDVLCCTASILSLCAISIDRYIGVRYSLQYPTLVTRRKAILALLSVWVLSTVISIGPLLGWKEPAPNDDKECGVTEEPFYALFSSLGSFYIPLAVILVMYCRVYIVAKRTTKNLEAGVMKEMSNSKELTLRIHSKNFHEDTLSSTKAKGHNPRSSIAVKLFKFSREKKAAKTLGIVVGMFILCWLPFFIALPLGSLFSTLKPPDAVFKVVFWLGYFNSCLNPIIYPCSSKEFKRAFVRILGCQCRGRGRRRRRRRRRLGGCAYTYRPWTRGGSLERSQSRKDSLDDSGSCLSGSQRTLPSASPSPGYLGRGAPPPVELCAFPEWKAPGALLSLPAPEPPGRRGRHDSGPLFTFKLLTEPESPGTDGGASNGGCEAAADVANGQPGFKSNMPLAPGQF

[6] = target: 5-hydroxytryptamine receptor 2A (Rattus norvegicus, UniProt P14842); experiment: Inhibition of rat hydroxytryptamine 2A receptor
Sequence of 5-hydroxytryptamine receptor 2A (P14842 whole entry): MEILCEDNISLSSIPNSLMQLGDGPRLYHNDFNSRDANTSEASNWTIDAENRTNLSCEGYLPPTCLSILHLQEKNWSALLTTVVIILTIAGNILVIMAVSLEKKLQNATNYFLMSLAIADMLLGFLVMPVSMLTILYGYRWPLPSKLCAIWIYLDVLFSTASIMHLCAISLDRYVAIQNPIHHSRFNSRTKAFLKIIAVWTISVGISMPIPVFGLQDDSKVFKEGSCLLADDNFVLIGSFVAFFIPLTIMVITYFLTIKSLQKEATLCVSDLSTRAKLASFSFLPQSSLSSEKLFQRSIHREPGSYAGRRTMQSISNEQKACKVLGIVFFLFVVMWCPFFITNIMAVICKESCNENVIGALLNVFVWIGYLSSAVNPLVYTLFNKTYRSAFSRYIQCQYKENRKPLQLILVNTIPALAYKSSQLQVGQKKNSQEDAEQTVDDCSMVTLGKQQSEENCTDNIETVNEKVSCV

[7] = target: T2, 5-hydroxytryptamine receptor 2C (Rattus norvegicus, UniProt P08909); experiment: Inhibition of rat hydroxytryptamine 2C receptor
T2 sequence (P08909 whole entry): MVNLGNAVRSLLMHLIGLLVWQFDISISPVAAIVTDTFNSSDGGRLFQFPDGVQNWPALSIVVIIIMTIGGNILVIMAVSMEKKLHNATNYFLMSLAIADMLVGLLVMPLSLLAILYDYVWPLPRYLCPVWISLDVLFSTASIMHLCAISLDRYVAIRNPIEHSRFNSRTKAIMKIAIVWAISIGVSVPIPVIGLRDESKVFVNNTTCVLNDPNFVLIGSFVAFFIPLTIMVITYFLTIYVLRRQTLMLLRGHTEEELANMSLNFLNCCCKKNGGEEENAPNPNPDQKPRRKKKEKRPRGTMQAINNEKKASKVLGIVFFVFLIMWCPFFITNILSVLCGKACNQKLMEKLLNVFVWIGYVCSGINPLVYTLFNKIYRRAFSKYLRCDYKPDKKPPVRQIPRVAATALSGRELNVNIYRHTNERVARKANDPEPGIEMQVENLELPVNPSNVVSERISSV

Rattus norvegicus [8] = experiment: Dose required to inhibit ultrasonic vocalisation on subcutaneous administered; assay type: functional; conditions: sc, read-out: ID50 (the source's name)
In short: (§1)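 Rat ultrasonic vocalization test. In a priming session, up to 10 grid-floor shocks were given (1.8 mA, 0.3 s, 20 s apart). Rats not vocalizing on three consecutive trials were excluded. Next day, rats were tested 2 h after dosing: five shocks, then vocalization duration recorded over 3 min. ID50 (dose for half-maximal inhibition) came from dose–response curves.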

Rattus norvegicus [9] = experiment: Dose required to inhibit ultrasonic vocalisation on peroral administered; assay type: functional; conditions: po, read-out: ID50 (the source's name); in short: as §1
[10] = Inhibition of histamine H2 receptor
[11] = target: 5-hydroxytryptamine receptor 1D (Rattus norvegicus, UniProt P28565); experiment: Inhibition of rat hydroxytryptamine 1D receptor
Sequence of 5-hydroxytryptamine receptor 1D (P28565 whole entry): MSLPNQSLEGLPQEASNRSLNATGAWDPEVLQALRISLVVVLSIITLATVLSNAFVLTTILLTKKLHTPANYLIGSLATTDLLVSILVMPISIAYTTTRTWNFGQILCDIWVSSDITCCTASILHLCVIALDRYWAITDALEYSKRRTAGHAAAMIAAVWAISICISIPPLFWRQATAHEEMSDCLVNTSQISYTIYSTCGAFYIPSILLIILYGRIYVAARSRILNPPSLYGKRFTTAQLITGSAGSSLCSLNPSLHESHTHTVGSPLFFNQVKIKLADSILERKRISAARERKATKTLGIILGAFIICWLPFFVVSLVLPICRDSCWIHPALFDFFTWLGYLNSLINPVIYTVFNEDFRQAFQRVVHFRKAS

D(3) dopamine receptor = D(3) dopamine receptor (Rattus norvegicus, UniProt P19020); experiment: Inhibition of rat dopamine D3 receptor
Sequence of D(3) dopamine receptor (P19020 whole entry): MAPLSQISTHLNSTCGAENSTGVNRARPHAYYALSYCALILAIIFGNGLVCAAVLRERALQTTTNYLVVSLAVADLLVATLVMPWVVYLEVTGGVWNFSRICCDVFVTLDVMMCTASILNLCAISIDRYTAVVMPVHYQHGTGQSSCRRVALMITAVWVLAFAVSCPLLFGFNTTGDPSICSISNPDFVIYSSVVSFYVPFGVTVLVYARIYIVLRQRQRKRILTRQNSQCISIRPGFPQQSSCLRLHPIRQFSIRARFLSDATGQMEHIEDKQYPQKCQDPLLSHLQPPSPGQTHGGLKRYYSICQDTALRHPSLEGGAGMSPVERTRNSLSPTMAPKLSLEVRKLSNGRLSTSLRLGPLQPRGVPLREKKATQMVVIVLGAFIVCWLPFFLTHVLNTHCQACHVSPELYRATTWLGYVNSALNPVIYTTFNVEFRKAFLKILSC

SMILES: N#Cc1ccc2[nH]cc(CCCCN3CCN(c4ccc5oc(C(N)=O)cc5c4)CC3)c2c1 [VILAZODONE]
- IC50 [1]: 3 µM
- IC50 (D(2) dopamine receptor): 95 nM and 666 nM
- IC50 [2]: 252 nM
- IC50 [3]: > 1000 nM
- IC50 [4]: 317 nM
- IC50 [5]: 1980 nM
- IC50 [6]: 1510 nM
- IC50 [7]: 2000 nM
- ED50 (Rattus norvegicus [8]): 4 mg/kg
- ED50 (Rattus norvegicus [9]): 13 mg/kg
- IC50 [10]: > 1000 nM
- IC50 [11]: 4 µM
- IC50 (D(3) dopamine receptor): 71 nM
